Screening data as filed in PubChem.
Compounds with a hit are over-represented: about 3.4% of the library has one in this group of screens.
VIM-2 inh: blocks Pseudomonas aeruginosa VIM-2 metallo-beta-lactamase; purified VIM-2, nitrocefin hydrolysis, epi-absorbance fluorescence; AID 1527; inhibition, % at 5.6 µM; actives 0.89% (n = 290,000);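 active = inhibition above the mean of all tested compounds plus 3 SD, cutoff set per screening run, cut at about 7.5% in these data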;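 also: red hydrolysis product quenches plate fluorescence so inhibitors raise well fluorescence; 0% = enzyme with DMSO and 100% = DMSO without enzyme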
TMEM16A inh: mouse TMEM16A channel inhibition, primary screen. Q8BHY3. HEK293 TMEM16A/YFP iodide influx fluorescence, ionomycin. normalized B-score (activity score, 25-100; higher = stronger inhibition) at 10 µM. actives 1.2% (n = 310,000);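 active = ratio plate-corrected score three or more library SD toward inhibition, starting fluorescence score within five deviations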;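 also: score derived from kinetic fluorescence span divided by baseline fluorescence per well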
CHT inh: inhibitors of human choline transporter CHT | Q9GZV3 | CHT-expressing cells, membrane potential dye, choline response; active compounds read low | B-score at 10 µM | actives 0.86% (n = 310,000);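 active = B-score over 3 SD under the library average, and starting fluorescence ratio not unusually high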;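 also: choline stimulus applied at its EC90 after an EC20 pre-addition; B-score computed on integrated fluorescence ratio after choline addition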
TMEM16A act: activates or potentiates the mouse TMEM16A chloride channel | Q8BHY3 | HEK293 TMEM16A/YFP-H148Q/I152L, iodide quench fluorescence; active compounds read low | B-score at 10 µM | actives 0.3% (n = 340,000) | AID 623877;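 active = fluorescence-ratio B-score plate-corrected deviation score at least 3 library SD below zero, with starting fluorescence score within 5 deviations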;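 also: channel opened by trigger with iodide after compound preincubation; score built on the fluorescence ratio of max minus min over baseline; more negative score means more quench and so TMEM16A activation or potentiation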
CHT allo act: human CHT allosteric activation; Q9GZV3; actives 0.49% (n = 310,000); CHT-expressing cells, membrane potential dye, choline EC20; active compounds read high; LV-AA mutant CHT in HEK293 cells; B-score at 10 µM;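 active = initial fluorescence not abnormally high and integrated response B-score, plate-corrected, over 3 SD above library mean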
IMP-1 inh: blocks Pseudomonas aeruginosa IMP-1 metallo-beta-lactamase | purified IMP-1, nitrocefin hydrolysis, epi-absorbance fluorescence | inhibition, % at 5.6 µM | actives 0.45% (n = 290,000) | AID 1556;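 active = inhibition above the mean plus 3 SD of all compounds in the same screening run, cut at about 4.5% in these data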;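 also: 0% = IMP-1 with DMSO and 100% = DMSO wells lacking enzyme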
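system = purified recombinant IMP-1 beta-lactamase | amount = 0.2 nM IMP-1, as dispensed | medium = HEPES buffer pH 7.1 with ZnSO4 and Brij 35 | times = 25 °C, 15 min preincubation, 25 min reaction | detection = plate fluorescence quenching by hydrolysis product, ex 480/em 530 nm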
VIM-2 inh confirm: VIM-2 inhibition, confirmation assay; shares compounds with IMP-1 inh; purified VIM-2 enzyme, nitrocefin absorbance; inhibition, % at 5.6 µM; actives 73% (n = 200); in the data active = inhibition above about 8%;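 also: 0% = enzyme with vehicle and 100% = no enzyme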
TEM-1 inh 2: blocks E. coli TEM-1 beta-lactamase, VIM-2 IMP-1 counter-screen; shares compounds with IMP-1 inh; nitrocefin absorbance inhibition; inhibition, % at 5.6 µM; actives 50% (n = 200); AID 2184; in the data active = inhibition above about 0.66%
IMP-1 inh conf: confirmation of P. aeruginosa IMP-1 metallo-beta-lactamase inhibitors | AID 2189 | shares compounds with IMP-1 inh | purified IMP-1 enzyme, absorbance substrate hydrolysis | inhibition, % at 5.6 µM | actives 60% (n = 200); in the data active = inhibition above about 4.9%;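 also: 0% = enzyme with vehicle and 100% = vehicle without enzyme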
Starred values were filed as active, the others as inactive; i = inactive; · = no result given.

SMILES	VIM-2 inh	TMEM16A inh	CHT inh	TMEM16A act	CHT allo act	IMP-1 inh	VIM-2 inh confirm	TEM-1 inh 2	IMP-1 inh conf
CCC(C)[C@H](NC(=O)[C@@H]1Cc2ccccc2CN1)C(=O)Nc1ccc2c(c1)OCO2 (stereo partly specified)	1	i	i	i	i	-1	·	·	·
CCN(CC)c1ccc2cc(C(=O)NCc3ccc(F)cc3)c(=N)oc2c1	8	i	i	i	i	21*	17*	26*	13*
O=C1c2cccc3c(O)ccc(c23)C(=O)N1c1ccc(Cl)cc1	30*	i	i	i	i	22*	22*	29*	18*
N#CC(C#N)=C1C=C2C=C(N3CCOCC3)CCC2CC1 (stereo unspecified)	20*	·	·	i	·	17*	64*	76*	60*
Cc1cc(C)c2nc(N3CCCC(C(=O)NCCN4CCOCC4)C3)sc2c1 (stereo unspecified)	-1	i	i	i	i	-2	·	·	·
CCN1CCN(C2=CC3=CC(=C(C#N)C#N)CCC3CC2)CC1 (stereo unspecified)	55*	·	·	i	·	72*	62*	67*	58*
O=C(COC(=O)Cc1ccc(S(=O)(=O)N2CCCCC2)s1)Nc1ccc2c(c1)OCO2	-3	i	i	i	i	-1	·	·	·
CC(=O)Nc1sc2c(c1-c1nc3ccccc3s1)CCN(C(C)C)C2	18*	i	i	i	i	4.5*	15*	-3	-1
O=P(O)(O)c1cc(-c2ccccc2)oc1-c1ccccc1	30*	i	i	i	i	22*	40*	-2	23*
Cc1ccc(OCC(=O)NNC(=O)C2CCN(c3ncnc4sc(C)c(C)c34)CC2)cc1	·	i	i	i	i	·	·	·	·
O=C(O)CCCN1C(=O)/C(=C/C=C/c2ccco2)SC1=S	7	i	i	i	i	10*	-1	-4	-3
COc1ccc(C(CNC(=O)c2cccc(S(=O)(=O)NCc3ccccc3)c2)N2CCOCC2)cc1 (stereo unspecified)	·	i	i	i	i	·	·	·	·
Cc1ccc2[nH]c(=O)c3cc(C(=O)NCCC(C)C)sc3c2c1	-2	i	i	i	i	-2	·	·	·
Cc1cc(C)cc(C(=O)NCCC(=O)NCc2cc(=O)n(C)c(=O)n2C)c1	-1	i	i	i	i	-3	·	·	·
O=C1c2cccc3c(O)ccc(c23)C(=O)N1Cc1ccco1	18*	·	·	i	·	21*	31*	38*	28*
CCn1cc(CN2CCC(n3nccc3NC(=O)C(OC)c3ccccc3)CC2)cn1 (stereo unspecified)	-3	i	i	i	i	-3	·	·	·
COc1ccc(CN(C)CC(=O)Nc2ccccc2C(=O)NC2CC2)cc1	·	·	·	i	·	·	·	·	·
N#CC1(NC(=O)COC(=O)Cn2[nH]c(=O)c3ccccc3c2=O)CCCCC1	·	i	i	i	i	·	·	·	·
Cc1cccn2c(=O)c3cc(C(=O)NCCCn4ccnc4)n(C)c3nc12	10*	i	i	i	i	23*	32*	-4	2
O=C(c1ccccc1)c1c2c(cc3sc4ccccc4[n+]13)-c1cccc3cccc-2c13	16*	100*	i	i	i	10*	11*	-3	-1
COC(=O)COc1ccc(S(=O)(=O)N2CCN(c3ccccc3)CC2)cc1	-5	i	i	i	i	-3	·	·	·
O=C(Nc1ccc(Oc2ccc(C(=O)O)c(C(=O)O)c2)cc1)c1cccs1	21*	i	i	i	i	5.4*	25*	-3	4
COc1ccc(Cl)cc1Nc1nnc(-c2ccncc2)s1	8.7*	i	i	i	i	19*	3	-1	12*
